Where “and” joins values, the source holds several entries; their conditions need not be identical. Equal values may be shown once.
Tests used:
[1] = test system: Cyclin D1 protein expression in Cl41 cells; experiment: Western blotting of Cyclin D1; format: cell-based, mouse; conditions: normal Cl41 cell line, 24h
[2] = test system: Cyclin D1 protein expression in UMUC3 cells; experiment: Western blotting of Cyclin D1 and cell cycle regulators; format: cell-based, human
[3] = test system: human bladder cancer cells; conditions: cited from earlier work
[4] = test system: endogenous Cyclin D1 and exogenous GFP-Cyclin D1 in UMUC3 transfectants; experiment: Western blotting in stable transfectants; format: cell-based, human; conditions: ISO 24 h
Method in brief: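 UMUC3 cells stably transfected with GFP or GFP-Cyclin D1 constructs were treated with test compound for 24 h. Cells were lysed in 10 mM Tris-HCl (pH 7.4), 1% SDS, 1 mM Na3VO4, and protein was quantified by DC assay. Blots were probed with primary antibodies and an AP-conjugated secondary, with ECF detection.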

[5] = test system: UMUC3 cells; experiment: Cell viability, ATPase activity assay; format: cell-based, human
Method in brief: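 Cells exposed for 48 h to varying concentrations of test compound, with 0.1% DMSO as vehicle control. Viability read by an ATPase-based assay in three independent experiments. UMUC3 kept in DMEM with 10% FBS at 37 °C and 5% CO2. IC50 given with n=3.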

[6] = test system: RT4 cells; experiment: Cell viability, ATPase activity assay; format: cell-based, human; conditions: read-out: IC50, cell viability; RT4, ISO 5–60 μM, 48 h, n=3
[7] = test system: UMUC3 cells; experiment: Cell morphology observation; format: cell-based, human; conditions: UMUC3, 20 μM ISO, 24 hours
[8] = test system: cardiac hypertrophy; conditions: by anti-oxidative activity; cited from earlier work
[9] = test system: SP1-dependent transcriptional activity in UMUC3 cells; experiment: SP1 luciferase reporter assay; format: cell-based, human; conditions: UMUC3 stable reporter, ISO 5μM, P<0.01
Method in brief: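 A reporter with three consensus SP1 sites was stably co-transfected with pRL-TK and pSuper into UMUC3 cells. Cells were seeded at 1×10^4 per well and, at 80–90% confluence, exposed to 5 μM test compound for various times. Lysis buffer was Tris-phosphate pH 7.8 with EDTA, Triton X-100 and glycerol. Dual-luciferase read-out gave relative SP1 activity (means±SE, three independent experiments).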

[10] = test system: Cyclin D1 protein expression in RT4 cells; experiment: Western blotting of Cyclin D1; format: cell-based, human; conditions: low grade RT4 cell line, 24h
[11] = test system: UMUC3(GFP-Cyclin D1) cells; experiment: Cell cycle analysis by flow cytometry in stable transfectant; format: cell-based, human; conditions: ISO 24 h, control 51.01%
[12] = test system: Cyclin D1 promoter transcriptional activity in UMUC3 cells; experiment: Cyclin D1 promoter-driven luciferase reporter assay; format: cell-based, human; conditions: ISO 5μM
Method in brief: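 UMUC3 cells stably carrying a Cyclin D1 promoter-luciferase reporter were seeded at 1×10^4 per well and treated with 5 μM test compound at 80–90% confluence for the indicated times. Luciferase activity read on a microplate luminometer.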

[13] = test system: bovine aortic smooth muscle cells (BASMCs); conditions: cited from earlier work
[14] = test system: Cyclin D1 protein expression in RT112 cells; experiment: Western blotting of Cyclin D1; format: cell-based, human
[15] = test system: SP1 protein expression in UMUC3 cells; experiment: Western blotting of cytoplasmic and nuclear extracts for transcription factors; format: cell-based, human; conditions: UMUC3, 5 μM ISO, 12 h
Method in brief: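 UMUC3 cells in 10-cm dishes were treated with 0.1% DMSO or 5 μM test compound for 12 h. Cytoplasmic and nuclear fractions were prepared with a nuclear/cytosol fractionation kit and stored at −80°C. Immunoblots used an AP-conjugated secondary with ECF detection and GAPDH as loading control. Nuclear SP1 was quantified by scanning relative to C-Jun (n=3).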

[16] = test system: UMUC3 cells; experiment: Cell cycle and apoptosis analysis by flow cytometry; format: cell-based, human; conditions: UMUC3, 5 μM ISO; for cells in G0/G1 (growth arrest): control 47.58%
[17] = test system: UMUC3(GFP) cells; experiment: Cell cycle analysis by flow cytometry in stable transfectant; format: cell-based, human; conditions: ISO 24 h, control 62.74%
[18] = ISO pharmacokinetics in mouse serum, LC/MS/MS; format: in vivo, mice; conditions: for Caverage ± SD, serum ISO concentration: mouse serum, 150 mg/kg gastric gavage, n=3
Method in brief: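 Male […] mice (20–25 g, 30 total) received 150 mg/kg by gastric gavage; three were killed per time point from 0.033 to 4 h. Serum (centrifuged 4000 rpm, 30 min; stored −20 °C) extracted with methanol, filtered 0.45 μm and run on LC/MS/MS: negative ESI, MRM, m/z 257.0/241.1, naringenin 271.1/151.1. Parameters derived by non-compartmental analysis.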

[19] = test system: UMUC3 (GFP) and UMUC3 (GFP-Cyclin D1) cells; experiment: Anchorage-independent growth in soft agar, stable transfectants; format: cell-based, human; conditions: UMUC3 (GFP) vs UMUC3 (GFP-Cyclin D1) in soft agar
Method in brief: (§1)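 UMUC3 cells (DMEM, 10% FBS; stable GFP or GFP-Cyclin D1 transfectants made by co-transfection with pSuper vector) were seeded at 1×10^4 per well in 0.33% soft agar in 10% FBS BME, with or without test compound, over a 0.5% agar bottom layer. Vehicle was 0.1% DMSO. Cultures were kept at 37°C, 5% CO2 for 21 days. Colonies over 32 cells were counted by microscope as colonies per 10,000 seeded cells (mean±SD, 3 experiments).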

[20] = test system: cyclin d1 mRNA in UMUC3 cells; experiment: Semiquantitative RT-PCR; format: cell-based, human; conditions: UMUC3, concentration- and time-dependent (24 h; 5 μM time course)
Method in brief: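 UMUC3 cells treated with test compound at the indicated concentrations for 24 h, or at 5 μM for the indicated times. Total RNA isolated with TRIzol and reverse transcribed. Cyclin D1 mRNA measured by semiquantitative RT-PCR against GAPDH, with products run on 2% agarose and stained with ethidium bromide.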

[21] = test system: Cl41 cells; experiment: Cell viability, ATPase activity assay; format: cell-based, mouse; conditions: normal Cl41 cells, ISO 5–60 μM, 48 h
[22] = test system: SP1 binding to Cyclin D1 promoter in UMUC3 cells; experiment: ChIP assay; format: cell-based, human; conditions: UMUC3, ISO 5 μM, 12 hours
Method in brief: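 Chromatin immunoprecipitation (EZ-ChIP kit) on UMUC3 cells left untreated or given 5 μM test compound for 12 h. Precipitated DNA amplified by PCR with primers covering the SP1-binding region −92 to +27 of the human Cyclin D1 promoter.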

[23] = test system: UMUC3 cells; experiment: Anchorage-independent growth assay; format: cell-based, human; conditions: UMUC3 in soft agar, concentration-dependent, as low as 5 μM, P<0.01
Method in brief: as §1

[24] = mice, 150 mg/kg oral, non-compartmental model

In the case of COc1cc(/C=C/c2cc(O)cc(O)c2)ccc1O [ISO, Isorhapontigenin], the “Cyclin D1 expression” value [1] is reported as “marginal induction of Cyclin D1”, the “earliest time of significant reduction of Cyclin D1 expression” value ([2]; UMUC3, 5 μM ISO) is reported as 6 h and the “Cyclin B1 expression” value ([2]; UMUC3, 5 μM ISO, 24 h) is reported as “slightly reduced”. For the same compound, the “expression of Cyclin A, Cyclin E, Cyclin B1, CDK4, CDK6, P53, P27, P21” value ([2]; UMUC3, different concentrations of ISO, 24 hours) was “did not show observable inhibition”, the “Cyclin D1 protein expression” value ([2]; UMUC3, different concentrations of ISO, 24 hours, vs DMSO) was “concentration-dependent reduction of Cyclin D1 protein expression” and the apoptosis ([3]; UMUC3 and other invasive BC cells, 20μM) was “induced apoptosis”. For the same compound, the cytotoxic effect ([3]; human bladder cancer cell lines, concentration lower than 20 μM) was “do not show cytotoxic effect”, the anchorage-independent growth ([3]; human bladder cancer cells, 20~60 μM) was “significant inhibitory effect on anchorage-independent growth” and the “endogenous Cyclin D1 vs exogenous GFP-Cyclin D1 protein expression” value [4] was “only downregulated endogenous Cyclin D1 protein expression”. The cell proliferation ([5]; UMUC3, 5 μM ISO) was “inhibition of cell proliferation”, the IC50 ([5]; read-out: IC50, cell viability, UMUC3, ISO 5–60 μM, 48 h, n=3) was 22.4 ± 3.3 µM and the IC50 [6] was 38.6 ± 2.9 µM. The morphologic changes [7] was “shrinkage, rounding, detachment and membrane blebbing”, the cardiac hypertrophy [8] was “inhibits cardiac hypertrophy” and the SP1-dependent transcriptional activity [9] was “dramatically inhibition of SP1-dependent transcriptional activity”. For the same compound, the “Cyclin D1 expression” value [10] was “slight inhibition”, the “cells in G0/G1 (growth arrest)” value [11] was 54.61% and the “Cyclin D1 transcription, SP1 mutant reporter” value ([12]; UMUC3/SP1mut-Cyclin D1-Luc transfectant) was “did not shown a significant inhibition of Cyclin D1 transcription”. For the same compound, the “Cyclin D1 transcription, WT reporter” value ([12]; UMUC3/WT Cyclin D1-Luc transfectant) was “inhibited Cyclin D1 transcription”, the “Cyclin D1 promoter transcriptional activity” value ([12]; UMUC3 stable reporter, time-dependent, P<0.01) was “marked inhibition of Cyclin D1 promoter transcriptional activity” and the “oxLDL-induced proliferation and mitogenesis” value [13] was “inhibitory effect”. The “earliest time of significant reduction of Cyclin D1 expression” value ([14]; RT112, 5 μM ISO) was 6 h, the “Cyclin D1 expression” value ([14]; high grade RT112 cell line, 24h) was “markedly inhibition of Cyclin D1 expression” and the SP1 protein expression [15] was “only downregulated SP1 protein expression”. For the same compound, the “expression, activation or nuclear translocation of C-FOS, P-C-JUN(ser 73), P-C-JUN(ser63), C-JUN, HSF-1, P-ATFII, P-NF-κB p65, NF-κB p65” value [15] was “did not show any observable inhibition”, the apoptotic cells [16] was “did not induce any increases of apoptotic cells” and the “cells in G0/G1 (growth arrest)” value ([16]; 12h) was 57.98%. The “cells in G0/G1 (growth arrest)” value ([16]; 24h) was 62.62%, the “cells in G0/G1 (growth arrest)” value [17] was 74.60% and the “AUC(0-t)” value [18, 24] was 6090 ± 2810 ng·h/mL. For the same compound, the “AUC(0-∞)” value [18, 24] was 6100 ± 2800 ng·h/mL, the “CLz/F, apparent clearance” value [18, 24] was 462 ± 172 mL/min/kg and the “MRT(0-t), mean residence time” value [18, 24] was 0.70 ± 0.20 h. For the same compound, the “t1/2z, terminal half-life” value ([18]; mice, 150 mg/kg oral, non-compartmental model, 150 mg/kg) was 1.7 h and 1.72 ± 0.27 h, the “Caverage ± SD, serum ISO concentration” value ([18]; 0.033 h) was 6800 ± 2100 ng/mL and the “Caverage ± SD, serum ISO concentration” value ([18]; 0.083 h) was 10740 ± 3520 ng/mL. For the same compound, the “Caverage ± SD, serum ISO concentration” value ([18]; 0.170 h) was 12350 ± 4790 ng/mL, the “Caverage ± SD, serum ISO concentration” value ([18]; 0.250 h) was 9230 ± 4840 ng/mL and the “Caverage ± SD, serum ISO concentration” value ([18]; 0.500 h) was 6220 ± 3600 ng/mL. For the same compound, the “Caverage ± SD, serum ISO concentration” value ([18]; 0.750 h) was 830 ± 800 ng/mL, the “Caverage ± SD, serum ISO concentration” value ([18]; 1.000 h) was 290 ± 240 ng/mL and the “Caverage ± SD, serum ISO concentration” value ([18]; 1.500 h) was 280 ± 140 ng/mL. The “Caverage ± SD, serum ISO concentration” value ([18]; 2.000 h) was 170 ± 120 ng/mL, the “Caverage ± SD, serum ISO concentration” value ([18]; 4.000 h) was 30 ± 10 ng/mL and the “inhibition of anchorage-independent growth” value [19] was “reversed by ectopic expression of GFP-Cyclin D1”. The “cyclin d1 mRNA” value [20] was “marked reduction of cyclin d1 mRNA”, the cell viability [21] was “no obvious reduction of cell viability” and the “SP1 binding to Cyclin D1 promoter region −92~+27” value [22] was “this binding was impaired”. The anchorage-independent growth [23] was “markedly inhibited anchorage-independent growth”.

Reference: publication PMC3744103 (Molecular cancer therapeutics, 2013)
